# Key:
# other GPCRs = experiment: GPCR selectivity assays, cardiovascular receptor safety panel; format: binding, human; settings: tested up to 30 µmol/L
# human APJ [1] = biological target: T1, human APJ (Homo sapiens, UniProt P35414); experiment: cAMP inhibition assay, HEK293 ZF cells; format: cell-based
# T1 sequence (P35414 1-380): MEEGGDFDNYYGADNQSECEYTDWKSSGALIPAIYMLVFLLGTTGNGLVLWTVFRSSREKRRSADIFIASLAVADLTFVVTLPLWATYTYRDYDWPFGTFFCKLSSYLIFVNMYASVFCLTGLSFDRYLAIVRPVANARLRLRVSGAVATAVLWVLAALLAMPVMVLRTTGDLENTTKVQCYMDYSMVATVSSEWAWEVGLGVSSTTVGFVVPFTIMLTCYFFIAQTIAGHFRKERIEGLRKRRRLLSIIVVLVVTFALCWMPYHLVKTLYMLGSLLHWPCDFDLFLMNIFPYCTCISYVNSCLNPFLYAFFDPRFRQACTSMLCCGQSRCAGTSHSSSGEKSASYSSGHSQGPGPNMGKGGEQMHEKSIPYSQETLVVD
# human APJ [2] = biological target: T1, human APJ; experiment: BRET-based biosensor assays; format: cell-based
# [3] = test system: instrumented anesthetized rats; experiment: Acute hemodynamics, 15-min IV infusion of BMS-986224; format: in vivo, rat; settings: for CO percentage change from baseline / SV percentage change from baseline: 15 min
# Procedure, shortened: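 Male Sprague-Dawley rats (≥250 g), anesthetized and surgically instrumented, received a 15-min IV infusion of test compound at 1, 10 or 100 μg/kg per min, then a 15-min washout. Vehicle-infused rats served as comparison. SV, CO, dP/dtmax, HR and mean arterial pressure were expressed as percentage change from baseline. Plasma exposure was sampled at each dose.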
# [4] = Plasma exposure during and after IV infusion, anesthetized cannulated rats; format: in vivo, rat
# [5] = test system: RHR (renal hypertensive rat) model; experiment: RHR model, subcutaneous infusion via osmotic minipump; format: in vivo; settings: SC infusion
# Procedure, shortened: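 Renal hypertensive rats (male Sprague-Dawley) received test compound for 10 days by subcutaneous osmotic minipump. The low dose targeted a steady-state plasma level of ≈100 nmol/L; the high dose targeted ≈10-fold more. SV, CO and diastolic parameters were assessed by echocardiography, with cardiac fibrosis and heart weight also scored. One-way ANOVA with Tukey or Dunnett tests was used.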
# [6] = test system: RHR (renal hypertensive rat) model; experiment: RHR model, oral BID study; format: in vivo
# [7] = test system: RHR (renal hypertensive rat) model; experiment: RHR model, oral QD study; format: in vivo; settings: both doses (0.06 and 0.2 mg/kg)
# [8] = Plasma concentrations of BMS-986224 in the RHR studies; format: in vivo, rat; settings: for steady-state plasma concentration: SC 10-day infusion
# Procedure, shortened: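 Renal hypertensive rat model in male Sprague-Dawley rats. Dosing was either a 10-day SC infusion by osmotic minipump or oral BID dosing at 0.1 and 1 mg/kg. The SC low dose targeted a steady-state level of ≈100 nmol/L, and the high dose targeted ≈10-fold more. The oral doses targeted ≈200 nmol/L at peak or trough. Peak, trough and steady-state plasma levels were measured, and AUC(0–24) was derived.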
# [9] = test system: instrumented anesthetized rats; experiment: Acute hemodynamics, dobutamine single dose 15-min IV infusion; format: in vivo, rat; settings: 1 μg/kg/min IV, N=8
# Procedure, shortened: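 Male Sprague-Dawley rats (≥250 g), anesthetized and surgically instrumented; test agents given as a 15-min IV infusion followed by a 15-min washout. Cardiac output and heart rate were expressed as percentage change from baseline during and after infusion. Paired Student t test was used for significance.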
# [10] = 40 mg/kg/day SC infusion, BID study
compound,measurement,setting,value
CCOCc1nc(O)c(-c2nnc(Cc3ccc(Cl)cn3)o2)c(O)c1-c1c(OC)cccc1OC [BMS-986224],binding/activity at other GPCRs,other GPCRs,did not bind other GPCRs
same,EC50,human APJ [1],0.02 ± 0.02 nM
same,signaling bias relative to (Pyr1) apelin-13,human APJ [2],lack of bias
same,"relative activity vs (Pyr1) apelin-13, ΔLog (RA)","human APJ [2]; ratio of Ymax and EC50, each signaling readout",> 0
same,CO percentage change from baseline,[3]; 1 μg/kg/min IV,8.2%
same,SV percentage change from baseline,[3]; 1 μg/kg/min IV,6.0%
same,decrease in mean arterial pressure from baseline,"[3]; 10 μg/kg per minute, P<0.001 versus vehicle",1.9%
same,CO percentage change from baseline,[3]; 10 μg/kg/min IV,15.4%
same,SV percentage change from baseline,[3]; 10 μg/kg/min IV,12.6%
same,CO percentage change from baseline,[3]; 100 μg/kg/min IV,15.9%
same,SV percentage change from baseline,[3]; 100 μg/kg/min IV,12.3%
same,maximum increase in CO,[3]; 15-min IV infusion,≈ 15%
same,maximum effective dose,[3]; based on the increases in CO,10 μg/kg per minute
same,minimum effective dose,[3]; based on the increases in CO,1 μg/kg per minute
same,Plasma exposure,[4]; 1 μg/kg per minute IV,95 ± 5 nmol/L
same,free plasma concentration at the minimum effective dose,"[4]; adjusted for protein binding, 1 μg/kg per minute",2 nM
same,"other measured parameters (diastolic parameters, cardiac fibrosis, heart weight)",[5],without affecting
same,SV and CO,"[5]; high dose 3 mg/kg/day, 3 mg/kg/day",not noted
same,LV mass or EF vs vehicle,"[6]; oral BID, trough",no significant differences
same,SV and CO,[7],increased
same,steady-state plasma concentration,[8]; HD,2686 nmol/L
same,steady-state plasma concentration,[8]; low dose,102 nmol/L
same,area under the plasma drug concentration−time curve (0–24),[8]; oral 0.1 mg/kg BID,3.42 µM·h
same,peak plasma concentration,[8]; oral 0.1 mg/kg BID,205 ± 11 nmol/L
same,trough plasma concentration,[8]; oral 0.1 mg/kg BID,25 ± 4 nmol/L
same,area under the plasma drug concentration−time curve (0–24),[8]; oral 1 mg/kg BID,34.3 µM·h
same,peak plasma concentration,[8]; oral 1 mg/kg BID,2095 ± 161 nmol/L
same,trough plasma concentration,[8]; oral 1 mg/kg BID,302 ± 29 nmol/L
CC(CCc1ccc(O)cc1)NCCc1ccc(O)c(O)c1 (centres unmarked) [Dobutamine],Cardiac output % change from baseline,[9],11.2%
CCOC(=O)[C@H](CCc1ccccc1)N[C@@H](C)C(=O)N1CCC[C@H]1C(=O)O [Enalapril],LV end-diastolic volume vs vehicle,[6]; [10],increased
same,"LV mass, heart weight, and EF vs vehicle",[6]; [10],reduced
same,"SV, CO, and HR vs vehicle",[6]; [10],without significant effect

# — PMC7982131 (Circulation. Heart Failure, 2021)
